Compound activity: PubChem BioAssay, Sanford-Burnham Center for Chemical Genomics
H9c2 TAG inh: inhibitors of triacylglycerol accumulation; H9c2 cells, Nile Red lipid (TAG) fluorescence; cells loaded with 200 µM oleic acid; inhibition, % at 12.5 µM; 0.66% of 230,000 active; AID 651582;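 active means pattern-corrected inhibition of lipid staining of at least 50% with the nuclear-stain viability signal not falling by more than 50%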;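 further: 0% = DMSO wells and 100% = triacsin C control wells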
CCR6 antagonist: CCR6 (human) receptor antagonism | P51684 | CHO-K1 CCR6 PathHunter beta-arrestin, luminescence, CCL20-stimulated | inhibition, % at 20 µM | 0.49% of 340,000 active;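 active means compounds whose inhibition of the agonist-driven luminescence signal at 20 µM reaches about 50%, limit read from the data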;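 further: cells stimulated with CCL20 at 14 nM final; plate controls were DMSO with CCL20 for no effect and DMSO without agonist for full effect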
CXCR6 block: inhibitors of human CXCR6 receptor; O00574; CHO-K1 PathHunter CXCR6 beta-arrestin, luminescence; inhibition, % at 20 µM; 0.36% of 360,000 active; AID 602244; in the data active means inhibition above about 34%, passing the limit was not always enough;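 further: antagonist mode with CXCL16 agonist at 10 nM final; 0% = 10 nM CXCL16 with DMSO and 100% = unstimulated wells without agonist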
Target sequence (O00574 whole entry, looked up): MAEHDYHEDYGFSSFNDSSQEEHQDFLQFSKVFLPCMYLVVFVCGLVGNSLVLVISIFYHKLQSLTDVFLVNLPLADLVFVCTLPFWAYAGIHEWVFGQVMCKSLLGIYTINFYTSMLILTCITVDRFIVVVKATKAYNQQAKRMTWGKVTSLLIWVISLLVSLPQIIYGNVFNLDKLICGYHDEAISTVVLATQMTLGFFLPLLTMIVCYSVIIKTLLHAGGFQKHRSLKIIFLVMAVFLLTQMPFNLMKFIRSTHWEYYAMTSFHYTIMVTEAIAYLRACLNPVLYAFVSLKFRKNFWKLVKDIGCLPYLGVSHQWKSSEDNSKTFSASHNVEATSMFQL
APJ ag: activates the human apelin receptor APJ. P35414. CHO-K1 APJ PathHunter beta-arrestin, luminescence; 0% DMSO wells, 100% apelin. activation, % at 20 µM. 0.11% of 330,000 active;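 active means activation more than six SD over the plate average, tested at 20 µM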;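 further: 0% = DMSO alone and 100% = apelin-13 at 10 nM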
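system = engineered CHO-K1 APJ arrestin reporter cells | input = 1000 cells per well | timing = overnight seeding, 90 min compound at 25 °C, 1 h detection | measured by = enzyme-fragment complementation luminescence | read-out = beta-arrestin recruitment to APJ as agonist activity, luminescent signal | control set = negative DMSO alone, positive Apelin-13 at 10 nM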
APJ antag: antagonists of human APJ apelin receptor; CHO-K1 APJ beta-arrestin complementation, luminescence; inhibition, % at 20 µM; 0.32% of 330,000 active;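 active means inhibition above about 40% at 20 µM, limit read from the data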;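 further: cells challenged with 10 nM apelin-13 agonist together with compound; plate controls were apelin-13 plus DMSO wells for no effect and DMSO wells lacking apelin-13 for full effect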
EBI2 antag: antagonists of human EBI2 receptor. inhibition, % at 5 µM. EBI2 beta-arrestin recruitment, luminescence, 7a,25-OHC stimulated. P32249. 0.81% of 360,000 active; in the data active means inhibition above about 38%;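 further: enzyme fragment complementation signal reports receptor beta-arrestin coupling in cells; 0% = agonist plus DMSO wells and 100% = wells without agonist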
CXCR6 antag conf: CXCR6 antagonism confirmation, single concentration | CHO-K1 CXCR6 PathHunter beta-arrestin, luminescence | 65% of 700 active | inhibition, % at 20 µM | shares compounds with CXCR6 block;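 active means mean inhibition over four retests above 40%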;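 further: receptor stimulated with 10 nM CXCL16 agonist; beta-galactosidase fragment complementation upon beta-arrestin recruitment to receptor; plate controls were CXCL16 plus DMSO for no effect and DMSO without CXCL16 for full effect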
* marks the source's active call; other numbers are inactive results; / = not tested or not shown. Only some compounds are listed: those with a hit (about 1.9% of all), similar ones and a draw of the others.

SMILES	H9c2 TAG inh	CCR6 antagonist	CXCR6 block	APJ ag	APJ antag	EBI2 antag	CXCR6 antag conf
Cc1ccc(SC2=C(Sc3ccc(C)cc3)C(=O)c3ccccc3C2=O)cc1	/	45	-9	9	-11	14	/
CCCCc1cc(=O)oc2c(C)c(OCC(=O)N3C[C@H]4C[C@@H](C3)c3cccc(=O)n3C4)ccc12	/	1	0	-3	-7	4	/
CCOc1cc(CNCCO)c(Cl)cc1OCC(=O)NCCc1ccccc1	/	-6	71*	-1	-7	8	13
O=C(CSc1ccccn1)Nc1ccc(NC(=O)CSc2ccccn2)cc1	1	10	87*	0	-9	9	10
COc1cc(C=C2C(=O)OC(c3ccccc3)OC2=O)cc(Br)c1O (centres undefined)	18	16	5	0	5	-2	/
CNC(C)C#Cc1c(-c2cc(OC)c(OC)c(OC)c2)noc1C (centres undefined)	12	3	7	-5	24	-8	/
CC(C)NC(=S)N/N=C1\CCCCc2ccccc21	11	30	19	-3	8	-10	/
Cn1c(-c2c(N)n(CCCc3ccccc3)c3nc4ccccc4nc23)nc2ccccc21	/	-2	9	/	/	27	/
CCOc1cc(/C=C2\N=C(SCC)SC2=O)cc([N+](=O)[O-])c1OC(C)=O	-5	55*	45*	-12	36	10	59*
Clc1ccc(Oc2nc(N3CCOCC3)nc(N3CCOCC3)n2)cc1	38	4	10	2	6	7	/
O=C(C=Cc1ccccn1)c1ccccc1O	-1	74*	57*	/	/	-10	60*
C=C1CCN([C@@H](Cc2ccccc2)C(=O)NCCC(C)C)S(=O)(=O)c2ccccc21	9	24	41*	-2	-34	28	42*
CCCCN(Cc1ccco1)C(=O)C1CCCN(c2ncnc3c2nc2n3CCCCC2)C1 (centres undefined)	/	23	-1	-3	-7	18	/
FC(F)(F)c1cc(C(F)(F)F)c2ccc(N/N=C/c3ccccc3)nc2n1	-10	-6	-5	1	-12	20	/
CC1=CC(C)(C)N2C(=O)C(=Nc3ccc(O)cc3)c3cccc1c32	31	49	48*	-3	10	-33	48*
CCN(c1ccccc1C(=O)O)S(=O)(=O)c1ccc2[nH]c(=O)[nH]c2c1	/	7	39*	1	9	-13	1
CCCCCc1ccc(OCCCC[n+]2ccccc2)c(CCCCC)c1	32	5	-5	-3	10	6	/
CCc1ccc(N2CC(C(=O)Nc3ccccc3N3CCCC3)CC2=O)cc1 (centres undefined)	18	/	5	/	/	10	/
O=C(Nc1ccccc1C(F)(F)F)NC1CCCCCCC1	/	12	-10	-3	9	1	/
Cc1ccc(NC(=O)c2ccc(Cl)c(N3C(=O)C=CC3=O)c2)cc1	9	/	94*	3	-5	-9	25
O=C(CSc1nnc(COc2ccc(Cl)cc2)o1)N(c1ccccc1)C1CCS(=O)(=O)C1 (centres undefined)	3	/	5	/	/	11	/
Cn1cnc([N+](=O)[O-])c1S(=O)(=O)c1cccc(Cl)c1	42	59*	49*	-3	36	21	65*
CC1(C(=O)NS(=O)(=O)c2ccccc2Cl)CCN1C(=O)c1cccc2ccccc12 (centres undefined)	-5	/	6	/	/	-9	/
C/C(CCC(C)C)=N\Nc1cc(C)c2ccccc2n1	13	56*	35	0	43*	-1	/
CN1OC[C@@H]2CN[C@H](c3cccc(-c4ccc(C#N)cc4)c3)C[C@@H]21	9	7	5	/	/	-2	/
SMILES	H9c2 TAG inh	CCR6 antagonist	CXCR6 block	APJ ag	APJ antag	EBI2 antag	CXCR6 antag conf
CCN1CCN(C(=O)/C(C#N)=C/c2ccc(OC(F)F)cc2)CC1	-9	8	-2	-4	6	5	/
C=C1C(=O)[C@]23C[C@H]1CCC2[C@@]1(C)C(C[C@@H]3O)[C@](C)(C(=O)OC)CC[C@@H]1OC(C)=O (some centres undefined)	/	/	69*	/	/	80*	89*
NC(=S)N/N=C/c1ncc(C(F)(F)F)cc1Cl	74	74*	61*	-7	58*	4	90*
C=CCn1c(-c2ccccc2OC)n[nH]c1=S	/	5	0	-3	5	-12	/
OC(c1ccccc1)(c1nc(-c2cc(F)cc(F)c2)cs1)C(F)(F)F (centres undefined)	-10	/	-8	/	/	3	/
N#CC(C#N)=C1C=CC=CN1/C(=C\c1ccco1)C(=O)c1ccccc1	/	100*	98*	/	/	78*	105*
COc1ccc(NC(=O)CCC(=O)c2ccc(Cl)cc2)cn1	-4	2	5	-3	5	-6	/
COc1ccc(NC(=O)CCc2nnc3ccc(NCc4ccco4)nn23)cc1OC	/	6	-6	-4	4	0	/
Cc1cc(C)c2c(=O)n(CC(=O)NC3CCCC3)sc2n1	3	15	99*	2	-27	16	34
CC(=O)Nc1ccc(S(=O)(=O)Nc2cccc3cccnc23)cc1	/	32	-4	-4	8	-7	/
COc1cc2c(cc1NC(=S)NC(=O)/C=C/c1ccc(OC)c(OC)c1)oc1ccccc12	-18	15	0	/	/	-2	/
CN(C)CCCN(C(=O)CCS(=O)(=O)c1ccccc1)c1nc2cc3c(cc2s1)OCO3	23	50*	40*	-1	30	42*	57*
O=C(CCNC(=O)c1ccco1)NCCc1ccc(Cl)cc1	0	8	40*	-2	7	8	17
Cc1ccc(C)c(OCCC(=O)Nc2cccc(S(=O)(=O)N3CCCCC3)c2)c1	-27	14	-4	-3	-77	5	/
O=C1C=C(c2ccc(O)cc2)C[C@@H](c2ccc(Cl)cc2)C1	-21	21	-10	-3	-6	15	/
Cc1cc(C)cc(N2C(=O)CC(Sc3nnnn3-c3ccccc3)C2=O)c1 (centres undefined)	/	/	87*	-1	-18	1	75*
Cc1ccc(CNC(=O)c2cc(-c3cc(C)cc(C)c3O)n[nH]2)cc1	-6	8	-4	-1	2	34	/
N/C(Cc1ccc(Cl)cc1)=N\OC(=O)c1cccc2ccccc12	/	-2	-14	17	-36	52*	/
O=C1C(=C(I)I)c2ccccc2-c2ccccc21	122	/	43*	/	/	-21	39
O=C1CN(C(=O)c2cccc([N+](=O)[O-])c2)CC(=O)N1	3	5	0	3	7	-11	/
